Measurements taken from ChEMBL document CHEMBL4513216, “Probing the Open Global Health Chemical Diversity Library for Multistage-Active Starting Points for Next-Generation Antimalarials” (ACS Infect Dis, 2020).

assay: Toxicity liver stage against HepG2, at 10uM; assay type: cell-based; set-up: test concentration 10 uM, cell line HepG2-A16-CD81EGFP; conditions: human, HepG2-A16-CD81EGFP cells; read-out: INHIBITION
Procedure, shortened: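 Uninfected HepG2-A16-CD81EGFP cells, 3 × 10^3 per well, 1536-well, plated on prespotted compound at 10 μM final, parasite-free screening media added to match infected plates; puromycin 10 μM positive, DMSO 0.5% negative; run in parallel with 48 h PbLuc assay at 37 °C, 5% CO2; viability by CellTiter-Glo luminescence, normalized to controls.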

SMILES	cytotoxicity at 10 µM [%]
CC(C)(C)n1cc(C(=O)NCCN2CCOCC2)c2cccnc21	2.14
O=C(Cn1nc2c(cc1=O)CSCC2)N[C@@H](Cc1ccccc1)C(=O)O	-3.14
Cc1ccccc1NC(=O)N1CC[C@@H]2CN(C)S(=O)(=O)[C@@H]2CC1	4
CC(C)NC(=O)N1CCCC2(CCCCN2)C1 (stereo not given)	11.4
CN1CCCN(C(=O)c2cc3c(s2)CCN3C(=O)C2CC2)CC1	6.74
O=c1cc(Cn2cncn2)nc2n1CCCN(CC1CCOCC1)C2	7.77
CN(C)Cc1cc(=O)n2c(n1)CN(CC1CCOCC1)CCC2	6.37
O=C(c1ccco1)N1CCN2C[C@H](Oc3cncnc3)C[C@H]2C1	-2.97
Cc1nc([C@H]2C[C@H]3CN(C(=O)c4ccoc4C)CC[C@@H]3O2)no1	0.369
CCCS(=O)(=O)N1CC[C@H]2O[C@@H](c3nc(C)no3)CC[C@H]21	-2.48
O=C(c1cscn1)N1CCn2cnc(COCC3CC3)c2C1	-4.6
CNC(=O)[C@@]12CCCN(c3ncccn3)[C@@H]1CN(c1ncc(C)cn1)C2	3.97
COC(=O)CNC(=O)c1c(-n2cnnn2)sc2c1CCCC2	10.6
CC(C)S(=O)(=O)c1nnc(CCNC(=O)OC(C)(C)C)o1	9.28
COc1ccc2nnc(CCCC(=O)NCc3cccn3C)n2n1	3.85
COc1ccc(C(=O)N2CCCC2c2ccco2)cc1OC (stereo not given)	1.03
O=C(O)c1cc2c(nc1O)CC(c1cccs1)CC2=O (stereo not given)	8.32
O=C(O)c1nnn(-c2ccc(F)c(F)c2)c1-c1ccncc1	3.72
CCc1ccccc1-n1nnc(C(=O)O)c1-c1ccccn1	-6.42
Cc1cc2[nH]c(O)nc2cc1NCc1ccc(F)cc1	16.1
CCCn1ccc(C(=O)Nc2ccc3c(c2)C(C)(C)C(=O)N3C)n1	8.44
CC(=O)Nc1ncc(S(=O)(=O)Nc2ccc(F)cc2)s1	0.976

SMILES	cytotoxicity at 10 µM [%]
O=C(C1CC1)N1CCC(Nc2nc(O)cc(-c3ccsc3)n2)CC1	5.29
O=S(=O)(c1cn[nH]c1)N1CCC(O)(CN2CCC(F)(F)CC2)C1 (stereo not given)	5.92
CCN(CC)S(=O)(=O)NCc1ccc(-c2ccc(C(N)=O)c(C)n2)cc1	2.77
Cc1nc(CN2CC(CCCc3ccccn3)(C(=O)N(C)C)C2)co1	7.43
CN(C)C(=O)CN1CCC2(CC1)CN(S(C)(=O)=O)Cc1ccccc1O2	0.56
COCCN1CCCC(c2cncc(Oc3ccccc3OC)n2)C1 (stereo not given)	-22.8
CC(=O)N1CCc2nnc(C3CCCN3CC3CCCCC3)n2CC1 (stereo not given)	-1.54
c1ccc(-c2cc(CNCCN3CCCC3)c3nnnn3c2)cc1	-17.4
Cc1nc2ccc(C(=O)N3CC[C@H](O)[C@@H](N4CCOCC4)CC3)cc2[nH]1	-8.32
CS(=O)(=O)c1cn[nH]c1C1CCCCN1C(=O)Cc1cccnc1 (stereo not given)	-30.7
COCc1ccc(C(=O)N2CC[C@H](O)[C@@H](n3ccnc3)CC2)cc1	-12.1
NC(=O)C1(CCCc2ccccn2)CCCN(c2ncccn2)C1 (stereo not given)	-5.69
Cn1cc(-c2nc(C(=O)N3CCCC3c3cnn(C)c3)cs2)cn1 (stereo not given)	1.85
Cc1csc(CN(C)C2CCN(c3sccc3C#N)C2=O)n1 (stereo not given)	5.44
CC(C)C1CN(C(=O)c2cc(F)cc3[nH]cnc23)CCS1 (stereo not given)	1.97
COc1ccc(Cl)cc1CN(CC(N)=O)C(C)C	1.49
O=C(CS(=O)(=O)Cc1ccc(Br)cc1F)Nc1cn[nH]c1	-9.2
Cn1c(CCNC(=O)Nc2cn[nH]c2)nc2ccc(F)cc21	-6.97
O=C(CN1CCCc2cc(F)cc(F)c21)Nc1ccc(Br)cn1	11
CC(C)(NC(=O)c1cnc(C(C)(C)C)s1)C(N)=O	-4.04
Cc1ccc(C(=O)N(C)CC(=O)N2CCCC2)c(C)c1	-0.705
CCC(=O)NCC1(O)CCC(C(C)(C)C)CC1 (stereo not given)	5.81

SMILES	cytotoxicity at 10 µM [%]
O=C(CCc1nnc(-c2ccsc2)o1)NCC1CCN(C2CC2)C1 (stereo not given)	-1.73
Cc1csc(CCNC(=O)N2CCC(n3cccc3)CC2)n1	3.98
CC(O)(CNC(=O)NCCc1ccc2c(c1)CCO2)c1ccccc1 (stereo not given)	6.36
COc1cc(OC)cc(N2CCC(NCc3occc3C)C2=O)c1 (stereo not given)	0.995
O=C(NCCNS(=O)(=O)c1cc(F)cc(F)c1)c1ccoc1	-1.33
COCCn1ccc2cc(NC(=O)N(C)C(C)CSC)ccc21 (stereo not given)	0.08
COCCOCC(=O)Nc1ccc(C)cc1Br	-6.99
Cc1nc(C2(NCC(=O)NC(=O)Nc3ccccc3)CCCCC2)no1	30.4
CC(C)COCCC(=O)Nc1c(-c2ccc(F)cc2)ncn1C	-1.18
CS(=O)(=O)NCC1CCCN(C(=O)c2ccc3c(c2)CCC3)C1 (stereo not given)	-5.52
O=C(c1ncoc1C1CCCO1)N1CCCC2(CCCCC2)C1 (stereo not given)	-5.14
CC(C)(C)CNS(=O)(=O)C1CS(=O)(=O)c2ccccc21 (stereo not given)	14.3
Cn1ccnc1CNc1ccc(F)c(N2CCCS2(=O)=O)c1	-1.45
Cc1nn(C)c(C)c1NC(=O)CNc1ccc(F)c(C(F)(F)F)c1	0.0371
Cc1cncc(C(=O)N2CCOc3nc(C)ccc32)c1	5.19
O=C(NCC1(c2ccc(F)cc2)CC1)N1CCC2(CCOC2)C1 (stereo not given)	-6.72
COc1ccc(CC(=O)N(C)c2cccnc2N(C)C)c(Cl)c1	5.71
COCCN(Cc1ccc(F)cc1C#N)CC(F)(F)F	-3.02
Cc1ccc(C(=O)Nc2ccc(N3CCCC3)cn2)cc1F	47.4
CN(CCC(F)(F)F)c1nc2ccccc2c(=O)[nH]1	-5.11
COC(=O)c1cccc(NCC(=O)NC(N)=O)c1	6.88
Cc1ccc(C(C)NC(=O)Nc2ccccc2CN2CCOCC2)o1 (stereo not given)	3.25

SMILES	cytotoxicity at 10 µM [%]
CCOC(=O)NC(CNC(=O)CCc1ccccn1)CC(C)C (stereo not given)	-4.61
CCS(=O)(=O)CC(=O)NC(c1ccccc1)C1CCCCC1 (stereo not given)	-4.01
CNS(=O)(=O)c1cc(C(=O)NC2CCOc3ccccc32)cc(C)c1C (stereo not given)	6.82
Cc1nccc(C(=O)N2CCCN(Cc3cnn(C(C)C)c3)CC2)n1	-0.239
CCOCC1CN(S(C)(=O)=O)Cc2nn(C)cc21 (stereo not given)	-95.9
O=C(CC1CC1)NCc1cn2c(n1)CN(C(=O)c1cccnc1)CC2	1.03
COC(=O)CCCn1ccnc1-c1ccccc1	-4.65
CN(C(=O)COc1ccc(F)cc1)[C@@H]1CS(=O)(=O)C[C@H]1O	-2.62
COc1nc2c(cc1C(=O)N(C)Cc1[nH]nc3c1CCC3)CCC2	-1.77
c1ccc(CN2CCC(CCNc3ncnc4c3CCNCC4)C2)cc1 (stereo not given)	-0.16
COc1ccc(CN2CCCC2)cc1Oc1ccc(NC(C)=O)cc1	-1.1
O=C(O)[C@@H]1CN(C(=O)CN2CCCCCC2)C[C@H]1c1ccccc1	4.97
Cc1ccc2nc(C3CCCN3Cc3scnc3C)[nH]c2c1 (stereo not given)	8.2
CSc1ccccc1NC(=O)N1C[C@@H](N(C)C)[C@H](c2ccc(C)cc2)C1	-12
NC(=O)c1c[nH]nc1NC(=O)c1ccc(Cl)cc1	3.19
CCOc1ncccc1NC(=O)N1CCN(c2ccc(O)cc2)CC1	-9.92
CC(C)(O)CN1CCN(C(=O)c2cccc3cccnc23)CC1	-10.7
O=C(NCc1cccnc1)Nc1cc(C(F)(F)F)c[nH]c1=O	-1.78
Cc1cc(C)c(CNC(=O)N2CCN(c3nccs3)CC2)c(=O)[nH]1	-20.9
CCC(O)CN1CCN(C(=O)Cc2ccc(OC)cc2OC)CC1 (stereo not given)	-23.8
CCc1nccn1C1CCCN(C(=O)CCCc2ccccn2)C1 (stereo not given)	-18.7
CSCCC(=O)N1CCCC(n2ccnc2)C1 (stereo not given)	-6.28

SMILES	cytotoxicity at 10 µM [%]
CCN(Cc1ccc2c(c1)OCCO2)C(=O)NCc1csc(C)n1	-5.16
Cc1noc(C2CCCN(C(=O)c3ccc(Cl)cc3F)C2)n1 (stereo not given)	-25.3
CC(=O)N1CCCC1C(=O)NCCOc1cc(C)cc(C)c1 (stereo not given)	-10.5
c1ccc(CCCN2CC(n3cccn3)C2)cc1	-3.83
O=C(NCc1ccccn1)NC1CCOc2ccccc21 (stereo not given)	-8.99
CCc1noc(CN2CCCN(C(N)=O)CC2)n1	-4.12
CCc1nc(CN2CCCC(NCc3cnn(C(C)(C)C)c3)C2)no1 (stereo not given)	-6.77
CCOc1cc(/C=C/c2ncc(C(=O)O)s2)cc(Cl)c1OC	8.13
COc1ccc(C(=O)NCCc2nnc3ccccn23)c(OC)c1	9.6
Cc1ccc(CNCC(C)Oc2ccccn2)cc1 (stereo not given)	5.4
Cc1ccc(N2CCC3(CCN(C(=O)c4ccnnc4)CC3)CC2)nn1	3.94
O=C(c1ccco1)N1CC[C@H]2[C@H]1CC(=O)N2c1cccnc1	-95.8
Cn1cc(CN2CCCC3(COCCN(Cc4c[nH]nn4)C3)C2)cn1 (stereo not given)	-0.501
COc1cc(N2C[C@@H]3COC[C@]3(COc3ccccn3)C2)ncn1	1.35
Cc1cccc(NC(=O)N2CCCn3cnc(CN(C)C(C)C)c3C2)c1	8.18
Cc1cc(CN2CC[C@H]3[C@H]2CCN3C)oc1C	-0.655
O=c1[nH]c2ncccc2n1C1CCNCC1	11.5
O=C1COC2(CCN(c3ncccn3)CC2)CN1Cc1ccccn1	2.4
Cn1nnc2c1CCN(C(=O)C1CC1)C2COCCN1CCCC1 (stereo not given)	8.33
COCC(=O)NC1CC2(CCN(CCF)CC2)Oc2ccccc21 (stereo not given)	-0.864
Cn1cccc1C(=O)N1CCn2nnc(COc3cccnc3)c2C1	-69.7
Cc1cnc(C(=O)N2C[C@H]3CN(Cc4cccnc4)C[C@H]3C2)cn1	2.4
